Source: ChEMBL document CHEMBL1781898, “Orally active achiral N-hydroxyformamide inhibitors of ADAM-TS4 (aggrecanase-1) and ADAM-TS5 (aggrecanase-2) for the treatment of osteoarthritis” (Bioorg Med Chem Lett, 2011)
pIC50: −log10 of the molar value.

Key:
[1] = target: T1, A disintegrin and metalloproteinase with thrombospondin motifs 5 (Homo sapiens, UniProt Q9UNA0); assay: Inhibition of ADAMTS-5 assessed as substrate cleavage after 16 hrs by fluorescence assay
T1 sequence (Q9UNA0 whole entry): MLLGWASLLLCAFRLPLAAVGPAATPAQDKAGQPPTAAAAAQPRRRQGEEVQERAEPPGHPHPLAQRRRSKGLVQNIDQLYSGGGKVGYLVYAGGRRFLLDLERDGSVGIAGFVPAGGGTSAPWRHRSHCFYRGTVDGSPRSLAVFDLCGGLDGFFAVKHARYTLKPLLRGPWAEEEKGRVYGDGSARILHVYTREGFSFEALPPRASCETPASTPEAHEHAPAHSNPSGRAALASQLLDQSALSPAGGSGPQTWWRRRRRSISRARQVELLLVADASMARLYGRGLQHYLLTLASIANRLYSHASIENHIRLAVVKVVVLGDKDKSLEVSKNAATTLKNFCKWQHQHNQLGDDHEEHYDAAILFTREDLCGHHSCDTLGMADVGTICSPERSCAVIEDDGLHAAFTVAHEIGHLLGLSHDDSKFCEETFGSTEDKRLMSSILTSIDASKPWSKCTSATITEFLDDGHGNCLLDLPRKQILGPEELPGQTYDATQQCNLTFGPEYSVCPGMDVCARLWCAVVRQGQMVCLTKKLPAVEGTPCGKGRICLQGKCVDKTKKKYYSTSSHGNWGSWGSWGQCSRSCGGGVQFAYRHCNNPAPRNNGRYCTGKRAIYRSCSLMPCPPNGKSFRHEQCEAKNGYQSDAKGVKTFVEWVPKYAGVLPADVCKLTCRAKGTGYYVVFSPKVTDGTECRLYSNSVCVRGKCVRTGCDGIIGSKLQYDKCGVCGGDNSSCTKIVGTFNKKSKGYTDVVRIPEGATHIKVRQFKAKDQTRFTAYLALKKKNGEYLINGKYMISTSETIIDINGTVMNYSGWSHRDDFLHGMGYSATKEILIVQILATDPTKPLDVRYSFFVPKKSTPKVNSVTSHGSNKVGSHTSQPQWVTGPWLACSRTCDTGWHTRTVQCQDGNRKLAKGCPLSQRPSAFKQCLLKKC
In short: (§1)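 Enzyme inhibition IC50s derived from at least six measurements, standard errors normally <5% within an assay; a standard compound run to keep assay-to-assay variability within twofold.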

[2] = target: 72 kDa type IV collagenase (Homo sapiens, UniProt P08253); assay: Inhibition of recombinant human MMP-2 assessed as substrate cleavage after 20 hrs by fluorescence assay; in short: as §1
72 kDa type IV collagenase, sequence (P08253 whole entry): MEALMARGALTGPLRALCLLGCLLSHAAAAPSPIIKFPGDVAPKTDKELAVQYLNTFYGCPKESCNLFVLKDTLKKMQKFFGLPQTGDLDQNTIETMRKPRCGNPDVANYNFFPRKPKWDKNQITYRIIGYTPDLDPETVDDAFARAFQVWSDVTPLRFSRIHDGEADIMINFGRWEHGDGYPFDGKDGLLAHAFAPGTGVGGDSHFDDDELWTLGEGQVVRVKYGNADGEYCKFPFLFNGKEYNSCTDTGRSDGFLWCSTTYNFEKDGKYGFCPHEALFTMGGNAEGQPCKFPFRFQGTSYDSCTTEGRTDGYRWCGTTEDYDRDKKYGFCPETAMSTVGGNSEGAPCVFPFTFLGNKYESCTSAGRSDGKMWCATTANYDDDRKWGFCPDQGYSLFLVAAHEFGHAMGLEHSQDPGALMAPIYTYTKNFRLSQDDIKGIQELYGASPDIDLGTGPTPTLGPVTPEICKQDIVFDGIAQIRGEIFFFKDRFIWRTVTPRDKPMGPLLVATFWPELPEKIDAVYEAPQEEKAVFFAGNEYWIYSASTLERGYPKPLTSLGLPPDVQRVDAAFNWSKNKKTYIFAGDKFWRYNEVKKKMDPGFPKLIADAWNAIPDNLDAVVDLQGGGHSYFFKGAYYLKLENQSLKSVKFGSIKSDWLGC

[3] = Intrinsic clearance in human liver microsomes; type: ADME, Microsome
In short: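 Human liver microsome metabolism; intrinsic clearance expressed as μL/min/mg, reported as mean of eight separate experiments.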

[4] = target: Matrix metalloproteinase-9 (Homo sapiens, UniProt P14780); assay: Inhibition of recombinant human MMP-9 assessed as substrate cleavage after 20 hrs by fluorescence assay; in short: as §1
Matrix metalloproteinase-9, sequence (P14780 whole entry): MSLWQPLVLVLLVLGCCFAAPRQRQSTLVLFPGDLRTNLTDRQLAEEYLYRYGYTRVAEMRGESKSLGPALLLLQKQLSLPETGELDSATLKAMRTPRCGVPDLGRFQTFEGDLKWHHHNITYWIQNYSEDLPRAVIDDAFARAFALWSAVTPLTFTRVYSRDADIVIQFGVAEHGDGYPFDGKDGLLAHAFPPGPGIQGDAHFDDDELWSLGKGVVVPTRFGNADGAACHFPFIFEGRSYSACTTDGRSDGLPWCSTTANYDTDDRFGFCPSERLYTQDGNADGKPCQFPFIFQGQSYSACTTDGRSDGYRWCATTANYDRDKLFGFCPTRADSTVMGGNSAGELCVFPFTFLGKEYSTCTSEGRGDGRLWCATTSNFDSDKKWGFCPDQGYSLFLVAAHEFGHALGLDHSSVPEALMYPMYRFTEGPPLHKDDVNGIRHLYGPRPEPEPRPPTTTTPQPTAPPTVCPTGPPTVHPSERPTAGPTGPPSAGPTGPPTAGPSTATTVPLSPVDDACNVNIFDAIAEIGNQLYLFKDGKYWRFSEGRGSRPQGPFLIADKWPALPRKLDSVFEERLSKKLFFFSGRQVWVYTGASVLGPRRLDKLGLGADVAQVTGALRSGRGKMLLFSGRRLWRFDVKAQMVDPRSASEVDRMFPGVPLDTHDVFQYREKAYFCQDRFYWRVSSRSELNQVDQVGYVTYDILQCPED

[5] = target: Matrix metalloproteinase-14 (Homo sapiens, UniProt P50281); assay: Inhibition of recombinant human MMP-14 assessed as substrate cleavage after 20 hrs by fluorescence assay; in short: as §1
[6] = target: Collagenase 3 (Homo sapiens, UniProt P45452); assay: Inhibition of recombinant human MMP-13 assessed as substrate cleavage after 20 hrs by fluorescence assay; in short: as §1
[7] = target: T2, Interstitial collagenase (Homo sapiens, UniProt P03956); assay: Inhibition of recombinant human MMP-1 assessed as substrate cleavage after 20 hrs by fluorescence assay; in short: as §1
T2 sequence (P03956 whole entry): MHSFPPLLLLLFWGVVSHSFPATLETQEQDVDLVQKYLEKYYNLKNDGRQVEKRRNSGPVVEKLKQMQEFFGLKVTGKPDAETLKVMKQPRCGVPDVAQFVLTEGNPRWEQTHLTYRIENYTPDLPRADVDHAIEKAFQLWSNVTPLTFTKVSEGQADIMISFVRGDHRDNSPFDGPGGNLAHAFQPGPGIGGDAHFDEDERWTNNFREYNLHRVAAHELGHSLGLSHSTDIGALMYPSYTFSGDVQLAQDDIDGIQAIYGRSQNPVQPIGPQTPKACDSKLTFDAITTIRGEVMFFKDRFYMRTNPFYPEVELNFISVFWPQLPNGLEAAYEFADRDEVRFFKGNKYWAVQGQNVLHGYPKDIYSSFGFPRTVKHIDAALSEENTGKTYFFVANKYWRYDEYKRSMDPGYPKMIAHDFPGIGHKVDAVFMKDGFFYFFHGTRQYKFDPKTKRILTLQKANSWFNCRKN

[8] = target: T3, A disintegrin and metalloproteinase with thrombospondin motifs 4 (Homo sapiens, UniProt O75173); assay: Inhibition of ADAMTS-4 assessed as substrate cleavage after 16 hrs by fluorescence assay; in short: as §1
T3 sequence (O75173 whole entry): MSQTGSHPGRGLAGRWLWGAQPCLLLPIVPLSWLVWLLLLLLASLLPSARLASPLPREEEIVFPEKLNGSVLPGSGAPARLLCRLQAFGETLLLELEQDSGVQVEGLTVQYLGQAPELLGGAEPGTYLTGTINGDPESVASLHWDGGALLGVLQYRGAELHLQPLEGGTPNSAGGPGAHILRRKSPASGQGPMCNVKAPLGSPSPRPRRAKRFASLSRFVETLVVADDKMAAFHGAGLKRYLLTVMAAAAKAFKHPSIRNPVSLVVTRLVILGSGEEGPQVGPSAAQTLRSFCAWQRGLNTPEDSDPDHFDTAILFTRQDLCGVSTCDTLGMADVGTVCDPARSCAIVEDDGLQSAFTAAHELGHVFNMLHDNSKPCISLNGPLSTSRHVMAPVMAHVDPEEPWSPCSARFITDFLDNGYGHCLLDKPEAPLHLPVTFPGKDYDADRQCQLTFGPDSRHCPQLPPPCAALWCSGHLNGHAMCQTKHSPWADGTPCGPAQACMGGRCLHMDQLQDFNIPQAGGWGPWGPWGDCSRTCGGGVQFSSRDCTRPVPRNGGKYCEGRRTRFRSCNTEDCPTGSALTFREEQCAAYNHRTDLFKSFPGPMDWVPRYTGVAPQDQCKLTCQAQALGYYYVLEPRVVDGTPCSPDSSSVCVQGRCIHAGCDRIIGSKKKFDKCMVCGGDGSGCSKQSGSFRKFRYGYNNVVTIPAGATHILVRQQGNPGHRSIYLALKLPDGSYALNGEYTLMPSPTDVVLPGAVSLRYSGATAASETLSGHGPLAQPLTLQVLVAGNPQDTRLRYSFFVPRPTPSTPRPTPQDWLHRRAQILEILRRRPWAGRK

[9] = target: Cytochrome P450 3A4 (Homo sapiens, UniProt P08684); assay: Inhibition of CYP3A4; type: ADME
Cytochrome P450 3A4, sequence (P08684 whole entry, canonical isoform): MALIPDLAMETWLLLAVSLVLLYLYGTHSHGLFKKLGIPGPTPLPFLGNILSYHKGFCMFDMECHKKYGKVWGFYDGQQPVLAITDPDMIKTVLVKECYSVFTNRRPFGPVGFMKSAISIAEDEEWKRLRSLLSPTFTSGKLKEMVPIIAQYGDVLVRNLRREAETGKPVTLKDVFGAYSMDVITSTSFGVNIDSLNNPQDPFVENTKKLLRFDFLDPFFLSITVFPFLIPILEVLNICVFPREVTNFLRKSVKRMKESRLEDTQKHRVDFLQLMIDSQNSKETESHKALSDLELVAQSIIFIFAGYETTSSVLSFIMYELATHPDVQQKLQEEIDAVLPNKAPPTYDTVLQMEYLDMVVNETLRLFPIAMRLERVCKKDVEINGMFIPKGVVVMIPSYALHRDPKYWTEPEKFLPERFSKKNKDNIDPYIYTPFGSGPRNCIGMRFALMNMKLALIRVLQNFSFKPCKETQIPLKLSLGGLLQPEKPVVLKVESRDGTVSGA
In short: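 Inhibition of cytochrome P450 isoforms 1A2, 2C9, 2C19, 2D6 and 3A4, reported as pIC50.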

Row | Structure (SMILES) | pIC50 [1] | pIC50 [2] | microsomal CLint [3] | pIC50 [4] | pIC50 [5] | pIC50 [6] | pIC50 [7] | pIC50 [8] | pIC50 [9]
1 | Cc1noc(C)c1CCC1CCN(S(=O)(=O)CC2(N(O)C=O)CCCCCC2)CC1 | 5.82 | < 5.00 | 59 µL/min/mg | < 5.00 | < 5.00 | < 5.00 | < 5.00 | 7.32 | –
2 | CS(=O)(=O)c1ccc(CCC2CCN(S(=O)(=O)CC3(N(O)C=O)CCOCC3)CC2)c(C2CC2)c1 | 6.02 | < 5.00 | 3.7 µL/min/mg | < 5.00 | < 5.00 | < 5.00 | < 5.00 | 8.85 | –
3 | Cc1noc(C)c1CCC1CCN(S(=O)(=O)CC2(N(O)C=O)CCN(S(C)(=O)=O)CC2)CC1 | 6.51 | < 5.00 | 6.5 µL/min/mg | < 5.00 | < 5.00 | 5.34 | < 5.00 | 7.54 | –
4 | Cc1cc(Cl)ccc1CCC1CCN(S(=O)(=O)CC2(N(O)C=O)CCOCC2)CC1 | 7.19 | 5.85 | – | 5.92 | < 5.00 | 6.11 | < 5.00 | 8.57 | –
5 | CC(CS(=O)(=O)N1CCN(c2ccc(F)cc2)CC1)N(O)C=O (racemic) | – | – | – | – | 6.65 | 6.81 | < 5.00 | – | 6.00
6 | Cc1noc(C)c1CCC1CCN(S(=O)(=O)CC2(N(O)C=O)CCC2)CC1 | 5.82 | < 5.00 | 3.3 µL/min/mg | < 5.00 | < 5.00 | < 5.00 | < 5.00 | 7.29 | –
7 | Cc1noc(C)c1CCC1CCN(S(=O)(=O)CC2(N(O)C=O)CCCC2)CC1 | 5.72 | < 5.00 | – | < 5.00 | < 5.00 | < 5.00 | < 5.00 | 7.28 | –
8 | Cc1ncccc1CCC1CCN(S(=O)(=O)CC2(N(O)C=O)CCOCC2)CC1 | 5.27 | 5.42 | < 2 µL/min/mg | < 5.00 | 5.10 | 5.70 | < 5.00 | 6.40 | –
9 | Cc1cc(S(C)(=O)=O)ccc1CCC1CCN(S(=O)(=O)CC2(N(O)C=O)CCOCC2)CC1 | 6.28 | 5.48 | 2 µL/min/mg | < 5.00 | < 5.00 | 5.77 | < 5.00 | 8.24 | –
10 | Cc1ccccc1CCC1CCN(S(=O)(=O)CC2(N(O)C=O)CCN(C(=O)C3CCC3)CC2)CC1 | 7.89 | – | – | – | – | – | – | 8.39 | –
11 | Cc1cc(C)c(CCC2CCN(S(=O)(=O)CC3(N(O)C=O)CCOCC3)CC2)cn1 | 5.85 | 5.12 | – | 5.05 | < 5.00 | < 5.00 | < 5.00 | 6.89 | –
12 | CN1CCC(CS(=O)(=O)N2CCN(c3ccc(F)cc3)CC2)(N(O)C=O)CC1 | – | – | – | – | 5.54 | 6.24 | < 5.17 | 6.28 | < 5.00
13 | Cc1ccccc1CCC1CCN(S(=O)(=O)CC2(N(O)C=O)CCOCC2)CC1 | 7.51 | 6.21 | < 2 µL/min/mg | < 5.74 | < 6.11 | < 6.22 | < 5.00 | 8.25 | –
14 | Cc1cc(C(F)(F)F)ccc1CCC1CCN(S(=O)(=O)CC2(N(O)C=O)CCN(C(=O)C3CCC3)CC2)CC1 | 7.10 | – | – | – | – | – | – | 8.92 | –
15 | Cc1cc(Cl)ccc1CCC1CCN(S(=O)(=O)CC2(N(O)C=O)CCN(C(=O)C3CCC3)CC2)CC1 | 7.70 | – | – | – | – | – | – | 8.92 | –
16 | Cc1cccnc1CCC1CCN(S(=O)(=O)CC2(N(O)C=O)CCOCC2)CC1 | 6.24 | 5.96 | 3.8 µL/min/mg | 5.07 | 5.54 | 5.96 | < 5.00 | 7.00 | –
17 | CC(=O)N1CCC(CS(=O)(=O)N2CCC(CCc3c(C)noc3C)CC2)(N(O)C=O)CC1 | 6.09 | < 5.00 | < 2 µL/min/mg | < 5.00 | < 5.00 | < 5.00 | < 5.00 | 7.62 | –
18 | Cc1noc(C)c1CCC1CCN(S(=O)(=O)CC2(N(O)C=O)CCN(C(=O)N3CCC3)CC2)CC1 | 6.32 | < 5.00 | 31 µL/min/mg | < 5.00 | < 5.00 | < 5.00 | < 5.00 | 7.96 | –
19 | Cc1cnc(C)c(CCC2CCN(S(=O)(=O)CC3(N(O)C=O)CCOCC3)CC2)c1 | 5.28 | < 5.00 | – | < 5.00 | < 5.00 | 5.08 | < 5.00 | 6.42 | –
20 | Cc1noc(C)c1CCC1CCN(S(=O)(=O)CC2(N(O)C=O)CCCCC2)CC1 | 6.07 | < 5.00 | – | < 5.00 | < 5.12 | < 5.39 | < 5.00 | 7.70 | –
21 | Cc1cc(F)ccc1CCC1CCN(S(=O)(=O)CC2(N(O)C=O)CCN(C(=O)C3CCC3)CC2)CC1 | 7.96 | – | – | – | – | – | – | 8.72 | –
22 | CC(C)(CS(=O)(=O)N1CCN(c2ccc(F)cc2)CC1)N(O)C=O | – | – | – | – | 5.85 | 5.85 | < 5.00 | 7.04 | < 5.00
23 | O=CN(O)C1(CS(=O)(=O)N2CCC(CCc3ccccc3)CC2)CCOCC1 | 5.77 | 6.82 | 8.8 µL/min/mg | 6.17 | 5.92 | 6.59 | < 5.00 | 6.33 | –
24 | Cc1ccncc1CCC1CCN(S(=O)(=O)CC2(N(O)C=O)CCOCC2)CC1 | 6.20 | 5.46 | 3.4 µL/min/mg | < 5.00 | < 5.14 | 5.23 | < 5.00 | 6.96 | –
25 | O=CN(O)C1(CS(=O)(=O)N2CCC(CCc3ccc(F)cc3C(F)(F)F)CC2)CCN(C(=O)C2CCC2)CC1 | 7.21 | – | – | – | – | – | – | 8.06 | –
